The nature of data set [1]: Oral bioavailability in squirrel monkey at 10 mg/kg, po. To be noted: in vivo. The format is ADME, organism-based, Saimiri sciureus.
Data set [2] is described as follows: Cmax in squirrel monkey at 10 mg/kg, po after 2 hrs. More on the design: dose 10 mg/kg, route oral. The conditions noted are these: in vivo. Type of data set: ADME, organism-based, Saimiri sciureus.
In data set [3] the target is T1, Polyunsaturated fatty acid 5-lipoxygenase (Rattus norvegicus) (UniProt P12527).
T1 sequence (whole entry): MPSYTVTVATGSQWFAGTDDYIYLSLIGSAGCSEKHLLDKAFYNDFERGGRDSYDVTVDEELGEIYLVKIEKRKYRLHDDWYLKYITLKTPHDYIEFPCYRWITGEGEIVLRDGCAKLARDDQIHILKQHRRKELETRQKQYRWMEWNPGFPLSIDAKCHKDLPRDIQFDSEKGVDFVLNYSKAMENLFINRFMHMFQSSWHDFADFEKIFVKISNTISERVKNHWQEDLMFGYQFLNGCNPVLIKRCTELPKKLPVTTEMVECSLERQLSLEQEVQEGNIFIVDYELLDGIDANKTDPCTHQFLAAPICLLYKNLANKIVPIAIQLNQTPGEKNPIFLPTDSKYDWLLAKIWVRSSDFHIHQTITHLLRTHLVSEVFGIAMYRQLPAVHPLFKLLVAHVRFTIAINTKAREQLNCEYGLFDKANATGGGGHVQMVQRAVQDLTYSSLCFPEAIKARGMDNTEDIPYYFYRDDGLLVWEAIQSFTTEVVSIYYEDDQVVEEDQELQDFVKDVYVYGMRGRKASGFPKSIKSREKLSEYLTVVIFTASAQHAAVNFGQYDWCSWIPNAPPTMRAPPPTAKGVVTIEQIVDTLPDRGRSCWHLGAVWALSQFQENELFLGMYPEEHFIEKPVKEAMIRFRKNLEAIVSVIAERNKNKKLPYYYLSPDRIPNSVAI
Description: Activity against carrageenan-induced inflammation in orally dosed rat pleural cavity assessed as inhibition of LTB4 biosynthesis after 2 hrs. Type of data set: functional, organism-based.

The nature of data set [4]: Cmax in rat at 20 mg/kg, po. More on the design: dose 20 mg/kg, route oral. The format is ADME, organism-based. The conditions noted are these: in vivo. The procedure, abridged: (§1)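 Rats dosed orally at 20 mg/kg in 0.5% methocel, given as the water-soluble sodium salt of the hydroxy-acid precursor that cyclizes to the coumarin.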
Data set [5] in a line: Oral bioavailability in rat at 20 mg/kg, po. Type of data set: ADME, organism-based. The conditions noted are these: in vivo. The procedure, abridged: as §1
The target of data set [6] is T2, Polyunsaturated fatty acid 5-lipoxygenase (Homo sapiens, UniProt P09917).
T2 sequence (P09917 whole entry): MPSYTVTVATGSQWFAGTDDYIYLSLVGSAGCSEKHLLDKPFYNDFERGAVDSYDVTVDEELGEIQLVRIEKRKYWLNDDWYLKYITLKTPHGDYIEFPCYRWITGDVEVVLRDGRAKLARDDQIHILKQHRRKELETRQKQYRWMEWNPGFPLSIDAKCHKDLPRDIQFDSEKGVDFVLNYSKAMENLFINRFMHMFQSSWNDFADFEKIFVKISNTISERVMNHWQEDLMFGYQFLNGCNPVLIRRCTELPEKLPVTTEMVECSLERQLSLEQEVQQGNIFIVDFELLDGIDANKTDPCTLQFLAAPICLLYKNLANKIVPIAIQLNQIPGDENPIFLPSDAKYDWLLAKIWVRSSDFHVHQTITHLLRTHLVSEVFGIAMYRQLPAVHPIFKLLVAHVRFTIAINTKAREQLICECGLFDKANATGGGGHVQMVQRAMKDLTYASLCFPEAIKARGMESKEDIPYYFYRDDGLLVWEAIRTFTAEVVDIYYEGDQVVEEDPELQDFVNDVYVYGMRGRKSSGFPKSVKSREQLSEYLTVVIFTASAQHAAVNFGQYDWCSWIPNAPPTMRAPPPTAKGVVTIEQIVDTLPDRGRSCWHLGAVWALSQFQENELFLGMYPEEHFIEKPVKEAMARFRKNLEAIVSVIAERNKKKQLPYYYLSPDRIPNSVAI
Description: Inhibition of LTB4 production in calcium ionophore A-23187-stimulated human whole blood. Type of data set: functional, tissue-based.

Data set [7] has as its target T2, Polyunsaturated fatty acid 5-lipoxygenase. Description: Inhibition of LTB4 production in calcium ionophore A-23187-stimulated human polymorphonuclear leukocyte. The format is functional.
Data set [8] shares this target. Description: Inhibition of human 5-LO.
Data set [9] deals with Rattus norvegicus. In words: Oral absorption in rat at 20 mg/kg, po. Type of data set: ADME, organism-based. More on the design: dose 20 mg/kg, route oral. To be noted: in vivo. A digest of the protocol: as §1

Data on six compounds can be found in ChEMBL document CHEMBL1147648, “Substituted coumarins as potent 5-lipoxygenase inhibitors” (Bioorg Med Chem Lett, 2006).

pIC50: −log10 of the molar value.

Consider `O=C([O-])/C=C(/c1ccc(F)cc1)c1ccc(Sc2cc(F)cc(C(O)(C(F)(F)F)C(F)(F)F)c2)cc1[O-].[Na+].[Na+]`, for which the bioavailability in data set [1] was determined as 30%; in data set [5], 100%. The Cmax in [2] was 1.2 µM; in [4], 16 µM. In data set [3], the ED50 is 1.6 mg/kg.

For `O=c1cc(-c2ccoc2)c2ccc(Sc3cc(F)cc(C(O)(C(F)(F)F)C(F)(F)F)c3)cc2o1`, the negative logarithm of the IC50 (pIC50) in [6] was 7.28; in [7], 9.10; in data set [8] it was 8.05.

In the case of `O=c1cc(-c2ccc(F)cc2)c2ccc(COc3cc(F)cc(C(O)(C(F)(F)F)C(F)(F)F)c3)cc2o1`, the pIC50 in data set [6] was 6.82; in data set [7] it was 8.72; in [8], 7.26.

Regarding `O=c1cc(-c2ccc(F)cc2)c2ccc(Sc3cc(F)cc(C(O)(C(F)(F)F)C(F)(F)F)c3)cc2o1`, the Fa result in data set [9] is on record as “Not Active”.

As for `O=c1cc(-c2ccccc2)c2ccc(Sc3cc(F)cc(C(O)(C(F)(F)F)C(F)(F)F)c3)cc2o1`, the pIC50 in data set [6] is 7.06; in data set [7], 9.30; in data set [8], 7.59.

Consider `O=c1cc(-c2ccoc2)c2ccc(COc3cc(F)cc([C@]4(O)C[C@H]5CO[C@@H](C4)O5)c3)cc2o1`, for which the values for the pIC50 in data set [6], in data set [7] and in [8] were 7.32, 8.52 and 6.70, respectively.

Usually bioavailability stands for dose-corrected exposure relative to a reference, in per cent. The term Cmax denotes the maximum level reached in the sampled fluid or tissue. For orientation: ED50 means the dose at which the effect has come halfway, by size or by number of responders. As usually defined, the pIC50 is the negative decadic logarithm of the IC50, by convention in mol/L.
